Source: ChEMBL document CHEMBL3259728, “Design, synthesis and biological evaluation of some novel substituted quinazolines as antitumor agents” (2014)

Tests used:
Assay type in all cases: functional
[1] = Growth inhibition of human HCT15 cells at 10 uM after 48 hrs by SRB assay; conditions: HCT-15, 48 h, read-out: GI
Procedure, shortened: (§1)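 NCI-60 primary one-dose screen run at the US NCI, with human tumour lines from nine cancer types. Compound added once at 10^-5 M, followed by 48 h incubation. End point was sulforhodamine B protein staining read spectrophotometrically. Result given as percent growth of treated cells against untreated controls, reported as % growth inhibition.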

[2] = Growth inhibition of human HCC2998 cells at 10 uM after 48 hrs by SRB assay; conditions: HCC 2998, 48 h, read-out: GI; procedure, shortened: as §1
U-251 = assay: Growth inhibition of human U251 cells assessed as cell growth at 10^-6 M after 48 hrs by SRB assay; conditions: U-251, 48 h, read-out: Activity
MDA-MB-468 = assay: Growth inhibition of human MDA-MB-468 cells assessed as cell growth at 10^-4 M after 48 hrs by SRB assay; conditions: MDA-MB-468, 48 h, read-out: Activity
COLO 205 = assay: Growth inhibition of human COLO205 cells at 10 uM after 48 hrs by SRB assay; conditions: COLO 205, 48 h, read-out: GI
Procedure, shortened: (§2)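 NCI primary one-dose screen. A single concentration of 10^-5 M was added to the cell culture, followed by 48 h incubation and an SRB protein-dye endpoint read spectrophotometrically. Results are growth percentage relative to untreated control cells, reported as % growth inhibition.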

[3] = Growth inhibition of human SF539 cells at 10 uM after 48 hrs by SRB assay; conditions: SF-539, 48 h, read-out: GI; procedure, shortened: as §1
DU-145 = assay: Growth inhibition of human DU145 cells assessed as cell growth at 10^-5 M after 48 hrs by SRB assay; conditions: DU-145, 48 h, read-out: Activity
Procedure, shortened: (§3)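 Five-dose NCI panel protocol. Each dose (10^-4 to 10^-8 M, 10-fold steps) was given as 48 h continuous exposure, and protein was measured by SRB staining. Percentage growth at each level is [(Ti−Tz)/(C−Tz)]×100, where Tz is time-zero absorbance and C is untreated control.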

[4] = Growth inhibition of human UO31 cells at 10 uM after 48 hrs by SRB assay; conditions: UO-31, 48 h, read-out: GI; procedure, shortened: as §1
ACHN [5] = assay: Growth inhibition of human ACHN cells at 10 uM after 48 hrs by SRB assay; conditions: read-out: GI; procedure, shortened: as §2
[6] = Growth inhibition of human NCI-ADR-RES cells at 10 uM after 48 hrs by SRB assay; conditions: read-out: GI; procedure, shortened: as §1
ACHN [7] = assay: Cytotoxicity against human ACHN cells after 48 hrs by SRB assay
Procedure, shortened: (§4)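 NCI 60-cell-line panel of human tumour lines from nine cancer types. Continuous 48 h exposure at five 10-fold dilutions from 10^-4 to 10^-8 M, with 5-FU as positive control. SRB protein stain read spectrophotometrically at time zero, untreated control and each concentration. GI50, TGI and LC50 were derived from the [(Ti−Tz)/(C−Tz)]×100 growth relations, and out-of-range values are given as > or < the tested limits.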

NCI-H522 = assay: Growth inhibition of human NCI-H522 cells at 10 uM after 48 hrs by SRB assay; conditions: NCI-H522, 48 h, read-out: GI; procedure, shortened: as §1
PC-3 [8] = assay: Growth inhibition of human PC3 cells at 10 uM after 48 hrs by SRB assay; conditions: PC-3, 48 h, read-out: GI; procedure, shortened: as §1
CCRF-CEM [9] = assay: Growth inhibition of human CCRF-CEM cells assessed as cell growth at 10^-5 M after 48 hrs by SRB assay; conditions: read-out: Activity; procedure, shortened: as §3
SR = assay: Growth inhibition of human SR cells at 10 uM after 48 hrs by SRB assay; conditions: read-out: GI; procedure, shortened: as §1
KM12 = assay: Cytotoxicity against human KM12 cells after 48 hrs by SRB assay; conditions: KM12, 48 h; procedure, shortened: as §4
K562 = assay: Growth inhibition of human K562 cells assessed as cell growth at 10^-5 M after 48 hrs by SRB assay; conditions: K562, 48 h, read-out: Activity
[10] = Growth inhibition of human RXF393 cells at 10 uM after 48 hrs by SRB assay; conditions: RXF 393, 48 h, read-out: GI; procedure, shortened: as §1
CCRF-CEM [11] = assay: Growth inhibition of human CCRF-CEM cells assessed as cell growth at 10^-4 M after 48 hrs by SRB assay; conditions: read-out: Activity; procedure, shortened: as §3
NCI-H322M = assay: Growth inhibition of human NCI-H322M cells at 10 uM after 48 hrs by SRB assay; conditions: read-out: GI; procedure, shortened: as §1
PC-3 [12] = assay: Growth inhibition of human PC3 cells assessed as cell growth at 10^-4 M after 48 hrs by SRB assay; conditions: PC-3, 48 h, read-out: Activity
SK-MEL-28 = assay: Growth inhibition of human SK-MEL-28 cells at 10 uM after 48 hrs by SRB assay; conditions: SK-MEL-28, 48 h, read-out: GI; procedure, shortened: as §1
786-0 = assay: Growth inhibition of human 786-0 cells at 10 uM after 48 hrs by SRB assay; conditions: 786-0, 48 h, read-out: GI; procedure, shortened: as §2
CCRF-CEM [13] = assay: Growth inhibition of human CCRF-CEM cells at 10 uM after 48 hrs by SRB assay; conditions: read-out: GI; procedure, shortened: as §2
[14] = Growth inhibition of human OVCAR3 cells at 10 uM after 48 hrs by SRB assay; conditions: OVCAR-3, 48 h, read-out: GI; procedure, shortened: as §1
NCI-H23 = assay: Growth inhibition of human NCI-H23 cells at 10 uM after 48 hrs by SRB assay; conditions: NCI-H23, 48 h, read-out: GI; procedure, shortened: as §1
TK-10 = assay: Growth inhibition of human TK10 cells at 10 uM after 48 hrs by SRB assay; conditions: TK-10, 48 h, read-out: GI; procedure, shortened: as §1
RPMI-8226 = assay: Growth inhibition of human RPMI8226 cells at 10 uM after 48 hrs by SRB assay; conditions: RPMI-8226, 48 h, read-out: GI; procedure, shortened: as §1
HL-60(TB) = assay: Growth inhibition of human HL-60(TB) cells at 10 uM after 48 hrs by SRB assay; conditions: HL-60, 48 h, read-out: GI
Procedure, shortened: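 NCI 60-cell-line primary screen: compound added at single concentration 10^-5 M, cultures incubated 48 h; end point by sulforhodamine B protein staining read spectrophotometrically; result given as growth percentage of treated versus untreated control cells, reported as % growth inhibition.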

[15] = read-out: LC50 (the source's name)
[16] = read-out: pLC50 (the source's name) (converted)

Cc1ccc(-c2nc3ccc(Cl)cc3c(=O)n2/N=C/c2ccccc2)cc1
inhibition of growth at 10 µM [1]: 14% | inhibition of growth at 10 µM [2]: < 10% | growth at 1 µM (U-251): 93% | growth at 100 µM (MDA-MB-468): 45% | inhibition of growth at 10 µM (COLO 205): 34% | inhibition of growth at 10 µM [3]: 22% | growth at 10 µM (DU-145): 55% | inhibition of growth at 10 µM [4]: 33% | inhibition of growth at 10 µM (ACHN [5]): 74% | inhibition of growth at 10 µM [6]: 30% | GI50 (ACHN [7]; read-out: GI50): 0.627 µM | CC50 (ACHN [7]; [15]): > 100 µM | TGI (ACHN [7]; read-out: TGI): > 100 µM | GI50 (ACHN [7]; read-out: pGI50 (converted)): 0.631 µM | CC50 (ACHN [7]; [16]): > 100 µM | TGI (ACHN [7]; read-out: pTGI): > 100 µM | inhibition of growth at 10 µM (NCI-H522): 52% | inhibition of growth at 10 µM (PC-3 [8]): 30% | growth at 10 µM (CCRF-CEM [9]): 86% | inhibition of growth at 10 µM (SR): 20% | GI50 (KM12; read-out: GI50): > 100 µM | CC50 (KM12; [15]): > 100 µM | TGI (KM12; read-out: TGI): > 100 µM | GI50 (KM12; read-out: pGI50 (converted)): > 100 µM | CC50 (KM12; [16]): > 100 µM | TGI (KM12; read-out: pTGI): > 100 µM | growth at 10 µM (K562): 72% | inhibition of growth at 10 µM [10]: < 10% | growth at 100 µM (CCRF-CEM [11]): 57% | inhibition of growth at 10 µM (NCI-H322M): 24% | growth at 100 µM (PC-3 [12]): 49% | inhibition of growth at 10 µM (SK-MEL-28): < 10% | inhibition of growth at 10 µM (786-0): 30% | inhibition of growth at 10 µM (CCRF-CEM [13]): < 10% | inhibition of growth at 10 µM [14]: 42% | inhibition of growth at 10 µM (NCI-H23): 11% | inhibition of growth at 10 µM (TK-10): 26% | inhibition of growth at 10 µM (RPMI-8226): 20% | inhibition of growth at 10 µM (HL-60(TB)): 26%
